Tests used:
Vero C1008 = test: Cytotoxicity against African green monkey Vero E6 cells assessed as cell growth inhibition after 48 hrs by celltitre 96 aqueous one-based assay; details: Chlorocebus sabaeus, Vero C1008, 48 h
[1] = Hemolytic activity against human RBC after 1 hr; assay type: ADME, cell-based, Erythrocyte; details: red blood cells (erythrocytes)
Procedure, shortened: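 Human red blood cells were exposed to the test compound at a range of concentrations in phosphate-buffered saline for 1 h at 37°C. Hemolysis was referenced to 2% Triton X-100, taken as 100% hemolysis. The value reported is the concentration that lyses 50% of RBCs.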

SMILES | IC50 (Vero C1008) | HC50 at 1 h [1]
CCCCCCCCn1cc(CNCC2CC3CC3C2)c2ccc(OC)cc21 (stereo unspecified) | 10 µM | 33 µM
CCCCCCCCn1cc(CN2CCC3(CC2)OCCO3)c2ccc(OCc3ccccc3)cc21 | 36 µM | > 300 µM
CCCCCCCCn1cc(CN2CCC3(CC2)OCCO3)c2ccc(OC(C)C)cc21 | 41 µM | 56 µM
CCCCCCCCn1cc(CN2CCC3(CC2)OC[C@@H](C)O3)c2ccc(OC)cc21 | 37 µM | 75 µM
CCCCCCCCn1cc(CN2CCC3(CC2)OCCCO3)c2cccc([N+](=O)[O-])c21 | 49 µM | > 300 µM
COc1ccc2c(CN3CCC4(CC3)OCCCO4)cn(CCCOc3ccc(C)cc3)c2c1 | – | > 300 µM
CCCCCCCCn1cc(CN2CCC3(CC2)OCCO3)c2ccc(OCCC)cc21 | 29 µM | 31 µM
COc1ccc(OCCCn2cc(CN3CCC4(CC3)OCCCO4)c3ccc(OC)cc32)cc1 | 46 µM | > 300 µM
COc1ccc2c(CN3CCCCC3)cn(CCCc3ccccc3)c2c1 | 43 µM | –
COc1ccc2c(CN3CCC4(CC3)OCCCO4)cn(CCCOc3ccc(C)c(C)c3)c2c1 | – | > 300 µM
CCCCCCCCn1cc(CN2CCC3(CC2)OC[C@H](C)O3)c2ccc(OC)cc21 | 34 µM | 51 µM
CCCCCCCCn1cc(CN2CCC3(CC2)OCCCO3)c2ccc(OCc3ccccc3)cc21 | 27 µM | > 300 µM
CCCCCCCCn1cc(CN2CCC3(CC2)OCCCO3)c2ccc(OC(C)C)cc21 | 20 µM | 29 µM
COc1ccc(CCCn2cc(CN3CCC4(CC3)OCCO4)c3ccc(OC)cc32)cc1 | 31 µM | –
COc1ccc2c(CN3CCC4(CC3)OCCCO4)cn(CCCOc3ccccc3)c2c1 | – | > 300 µM
CCCCCCCCn1cc(CN2CCCCC2)c2ccc(OC(C)C)cc21 | 26 µM | –
CCCCCCCCn1cc(CN2CCC3(CC2)OCCCO3)c2ccc(OCCC)cc21 | 29 µM | 27 µM

SMILES | IC50 (Vero C1008) | HC50 at 1 h [1]
CCCCCCCCn1cc(CN2CC(c3ccccc3)C2)c2ccc(OC)cc21 | 44 µM | > 300 µM
CCCCCCCCn1cc(CN2CCC3(CC2)OCCCO3)c2ccc(C#N)cc21 | 22 µM | > 300 µM
CCCCCCCCn1cc(CN2CCCC3(CC2)OCCS3)c2ccc(OC)cc21 (stereo unspecified) | 35 µM | > 300 µM
CCCCCCCCn1cc(CNC2CCC3(CC2)OCCO3)c2ccc(OC)cc21 | 22 µM | 207 µM
COc1ccc2c(CN3CCC4(CC3)OCCO4)cn(CCCc3ccccc3)c2c1 | 35 µM | –
CCCCCCCCn1cc(CN2CCC3(CC2)OCCO3)c2ccc(C#N)cc21 | 59 µM | > 300 µM
CCCCCCCCn1ccc2ccc(OCCCN3CCCCCC3)cc21 | 33 µM | –
COc1ccc2c(CN3CCC4(CC3)OCCCO4)cn(CCCOCc3ccccc3)c2c1 | 54 µM | –
CCCCCCCCn1cc(CN2CCCCC2)c2ccc([N+](=O)[O-])cc21 | 23 µM | –
CCCCCCCCn1cc(CN2CCCCC2)c2ccc(C#N)cc21 | 22 µM | –
CCCCCCCCn1cc(CN2CCC3(CCN(Cc4ccccc4)CC3)CC2)c2ccc(OC)cc21 | 14 µM | 69 µM
COc1ccc2c(CN3CCC4(CC3)OCCCO4)cn(CCCOc3ccc(F)cc3)c2c1 | – | > 300 µM
CCCCCCCCn1cc(CN2CCC3(CC2)OCCCO3)c2ccc([N+](=O)[O-])cc21 | 28 µM | > 300 µM
CCCCCCCCn1cc(CNCC2CC3CCC2C3)c2ccc(OC)cc21 (stereo unspecified) | 10 µM | 19 µM
CCCCCCCCn1cc(CN2CCCC3(CC2)OCCCS3)c2ccc(OC)cc21 (stereo unspecified) | 34 µM | 132 µM
COc1ccc2c(CN3CCC4(CC3)OCCCO4)cn(CCCCc3ccccc3)c2c1 | 21 µM | > 300 µM
CCCCCCCCn1cc(CN2CCC3(CC2)OCCO3)c2ccc([N+](=O)[O-])cc21 | 62 µM | > 300 µM

Source: ChEMBL document CHEMBL4145615, “Indolyl Azaspiroketal Mannich Bases Are Potent Antimycobacterial Agents with Selective Membrane Permeabilizing Effects and in Vivo Activity” (J Med Chem, 2018)
